The record followed here is PubChem BioAssay AID2445 (The Scripps Research Institute Molecular Screening Center, 2010).

Out of some 320,000 compounds screened, about 200 (0.062%) were called active. This excerpt belongs to a sample that is enriched for actives. Unmarked numbers belong to inactive results.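 Rule for the calls: active = activation above that plate's cutoff, the mean activation of tested compounds plus 3 SD (cut at about 6.6% in these data, passing the limit was not always enough); inactive = the rest.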

For the assay, the target named is Oxytocin receptor (Homo sapiens) (UniProt P30559). The assay can be described thus: enhancers of oxytocin-evoked OXTR calcium signal – fluorescence, CHO-OTR cells, Fluo-8 calcium, primary screen (AID 2445).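 Note: 100% uses oxytocin at 75 nM as the full agonist control.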 The following applies: Fluo-8 calcium fluorescence, potentiator mode, at 3 µM, active compounds read high, 0% = oxytocin EC15, 100% = EC100. Put shortly: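 Measured by – Fluo-8 calcium dye fluorescence · Test system – human OTR in CHO cells · Dosing – one concentration, 3.0 µM compound · Controls – EC15 oxytocin alone as 0%, 75 nM oxytocin as 100% · Evaluation – normalized max/min fluorescence ratio, % activation · Timing – 6 min pre-incubation, 100 s read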
Sequence of Oxytocin receptor (Homo sapiens) (P30559 whole entry, looked up): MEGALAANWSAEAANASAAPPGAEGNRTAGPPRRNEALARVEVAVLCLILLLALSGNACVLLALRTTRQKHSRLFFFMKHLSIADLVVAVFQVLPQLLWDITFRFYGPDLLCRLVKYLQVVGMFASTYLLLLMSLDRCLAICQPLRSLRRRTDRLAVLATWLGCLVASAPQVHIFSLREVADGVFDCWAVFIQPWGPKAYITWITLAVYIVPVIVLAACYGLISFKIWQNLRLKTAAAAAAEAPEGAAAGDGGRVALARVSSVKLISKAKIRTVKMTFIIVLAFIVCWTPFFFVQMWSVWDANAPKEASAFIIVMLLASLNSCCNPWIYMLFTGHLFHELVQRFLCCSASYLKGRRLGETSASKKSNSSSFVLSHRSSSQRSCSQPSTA
For the molecule `COc1ccc(-c2nc3cnccn3c2NC2CCCCC2)cc1-c1cccc(Cl)c1`, the activation is -2.33%.
Consider `Nc1ccc(SCCN2C(=O)c3ccccc3C2=O)cc1`, for which the activation was -2.44%.
As to `O=C(Oc1ccc(-c2nnco2)cc1)c1ccc(F)c(S(=O)(=O)N2CCOCC2)c1`, the activation is -5.86%.
To `COc1cc(OC)cc(C(=O)N[C@H](C(=O)NNC(=O)c2ccc(Br)cc2)C(C)C)c1` belongs 0.41%; to `O=C(Nc1ccc2c(c1)OCO2)C1CC(c2c(F)cccc2Cl)=NO1` (stereo unspecified), -1.98%.
In the case of `c1ccc2c(-c3nn4nnnc4c4ccccc34)cccc2c1`, the activation is -11%.
With `CCc1nn(CCCC(=O)NCc2ccc(C)cc2)c(=O)c2cc3occc3n12`, the activation was -17.3%.
For `Cc1ccc(S(=O)(=O)Nc2nc(CN3CCOCC3)nc3sc(C)c(C)c23)cc1`, the activation was 4.74%.
To `COc1ccc(Cl)cc1NC(=O)CN(C)C(=O)CCCc1c[nH]c2ccccc12` belongs -8.97%; to `COC(=O)C1(C)CC1(c1ccccc1)c1ccccc1` (stereo unspecified), -14.7%; to `CC(C)CCn1c(CN(C)Cc2ccccc2)nc2c1c(=O)n(C)c(=O)n2C`, -2.79%.
For `COC(=O)C1=C[C@@H](C(=O)OC)[C@@H]2C3=C(C(=O)[C@]2(C)NC(=O)c2ccccc2)[C@H](C)n2c(=O)n(C)c(=O)n2[C@@H]3C1`, the activation was -11.9%.
Regarding `CCOc1ccc(-c2c(C)n([O-])c3c([n+]2=O)CCCC3)cc1`, the activation was -2.39%.
With `O=C(NC1CCCCCCC1)c1cccs1`, the activation is -9.53%.
Regarding `CC(C)N1C(=S)SC(C)(C)C1n1oc(=O)n(-c2ccc(Cl)c(Cl)c2)c1=O` (stereo unspecified), the activation was -15.1%.
For the molecule `CCOC(=O)N1CCN(Cc2oc(CO)cc(=O)c2O)CC1`, the activation was -9.68%.
In the case of `O=C(NCC(c1ccco1)N1CCc2ccccc21)c1cccc(F)c1` (stereo unspecified), the activation is -9.25%.
As to `O=C(NCCc1ccccn1)c1cc(C(=O)C2CCCCC2)c[nH]1`, the activation was -8.37%.
To `COc1cccc(N2CCN(c3ccc4nnc(CCC(=O)N5CCN(C)CC5)n4n3)CC2)c1` belongs -0.01%; to `CC(=O)c1ccc(OCC(O)CN2CCN(S(=O)(=O)c3cccc(Br)c3)CC2)cc1` (stereo unspecified), -10.6%; to `CC1(C)CC(=O)C=C(c2ccc3ncccc3c2)C1`, -1.73%.
As for `Cc1cc(C)cc(NC(=O)CN2C(=O)c3ccccc3C2=O)c1`, the activation was -3.2%.
With `O=C(Nn1cc(C(=O)N2CCN(c3ccccc3F)CC2)c2ccccc2c1=O)c1cnccn1`, the activation was -16.9%.
The figure for `COc1ccccc1CSc1ncc(-c2ccc([N+](=O)[O-])cc2)[nH]1` is -15.7%; for `Cc1ccc(NC(=O)COc2coc(CN3CCc4ccccc4C3)cc2=O)cc1Cl` it is -8.11%.
To `O=C(O)c1ccc2c(=O)n3c(nc2c1)/C(=C/c1ccc(OC(F)F)cc1OC(F)F)CC3` belongs 1.58%; to `N#Cc1c(NC(=O)C2CCCO2)sc2c1CCCCC2` (stereo unspecified), -9.34%.
As to `COc1ccc(S(=O)(=O)N2CCOC2CNC(=O)C(=O)NCc2ccncc2)cc1C` (stereo unspecified), the activation was 2.91%.
For the molecule `O=C(NCc1ccccc1)C1CCN(C(=O)Cc2ccccc2)CC1`, the activation is -0.95%.
Turning to `CCOc1ccc(C(=O)Nc2cc(Cl)ccc2-n2cncn2)cc1OC`, the activation was 3.32%.
Take `Cc1ccccc1CCN(CC(=O)NC1CCCCC1)C(=O)c1csnn1`: the activation is -12.1%.
The figure for `CCS(=O)(=O)c1ccc2c(c1)N(S(=O)(=O)c1ccccc1)CC(C(=O)O)O2` (stereo unspecified) is -11.9%; for `COCCN(C(=S)Nc1cccc(Cl)c1C)C(C)c1ccco1` (stereo unspecified) it is 2.23%.
Take `COc1ccc(N(C(=O)c2snc(C(N)=O)c2N)C(C(=O)NC2CCCC2)c2ccc(C)o2)c(OC)c1` (stereo unspecified): the activation is -3.04%.
`CNc1nnc(-c2ccco2)s1`: the activation was 11.7% (active).
On to `COc1ccc(CNc2cc(C)cc(C)c2)cc1OC`, for which the activation was -5.89%.
Regarding `Cc1ccc(S(=O)(=O)NCC2CCC(C(=O)N3CCOCC3)CC2)cc1` (stereo unspecified), the activation is -11.8%.
For `CCC(C)[C@H](NC(=O)N1c2ccccc2NC(=O)[C@@H]1C(C)C)C(=O)N[C@@H](Cc1ccccc1)C(=O)O` (stereo partly specified), the activation is -4.93%.
As to `CS(=O)(=O)N(Cc1nc2sc3c(c2c(=O)[nH]1)CCCC3)C1CCCCC1`, the activation was -9.15%.
The figure for `[O-][n+]1ccc(OCc2ccccc2)cc1` is -0.76%; for `C[C@H](NC(=O)c1nc[nH]c1C(=O)N[C@@H](C)C(=O)OC(C)(C)C)C(=O)OC(C)(C)C` it is -3.66%.
Turning to `CN1C(=O)[C@H]2[C@@H](C3CC3)N3C(=O)CN(Cc4ccccc4)C(=O)[C@@]3(C)[C@H]2C1=O`, the activation was -2.37%.
To `O=S1(=O)CCOC[C@H](CC2CCCCC2)N1Cc1ccc(F)cc1` belongs 0.09%.
In the case of `Cc1cc(C(=O)OCC(=O)Nc2ccccc2Cl)c(C)o1`, the activation is 1.55%.
`CCOc1cc(C2/C(=C(/O)c3ccc(S(=O)(=O)N4CCCCC4)cc3)C(=O)C(=O)N2CCOC)ccc1O` (stereo unspecified): the activation is -8.45%.
To `COCCCNC(=O)CSc1nc2ccc(N3CCOCC3)cc2c(=O)n1CCc1ccccc1` belongs -1.26%; to `Cc1ccc(N2C(=O)SC(N(CC(=O)O)c3ccc(C)cc3)C2=O)cc1` (stereo unspecified), -15.1%; to `COc1cccc(-n2c(=O)c3c(C)c(C(=O)N(C)C)sc3n(CC(=O)NCCc3ccc(OC)c(OC)c3)c2=O)c1`, -15.7%.
As for `Cc1ccc(OCC(O)CN2CCN(CC(O)COc3ccc(C)cc3Cl)CC2)c(Cl)c1` (stereo unspecified), the activation was 12.6% (active).
Turning to `COc1cc2c(cc1OC)C(c1ccc(C)o1)CC(=O)N2` (stereo unspecified), the activation is 6.71% (active).
With `COc1ccc(OCC(=O)Nc2nnc(-c3ccco3)s2)cc1`, the activation was -4.78%.
With `O=C(C1CCN(C2CCN(Cc3cccc4c3OCO4)CC2)CC1)N1CCOCC1`, the activation is -0.07%.
Take `CCS(=O)(=O)n1nc(-c2ccccc2)nc1SCc1ccccc1`: the activation was 0.8%.
Consider `Cc1ccc(Cl)cc1NC(=O)CN1CCN(S(=O)(=O)N2CCOCC2)CC1`, for which the activation was -9.03%.
The figure for `O=C(COC(=O)c1cc(S(=O)(=O)N2CCOCC2)ccc1Cl)NCCc1ccccc1` is -5.23%; for `Cc1noc(C)c1NC(=O)Nc1ccc2c(c1)C(=O)N([C@H](C)CO)C[C@H](C)[C@@H](CN(C)C(=O)Nc1ccccc1)O2` it is -1.66%.
